Reference: ChEMBL document CHEMBL3091368, “Structure-based design, synthesis, and evaluation of imidazo[1,2-b]pyridazine and imidazo[1,2-a]pyridine derivatives as novel dual c-Met and VEGFR2 kinase inhibitors” (Bioorg Med Chem, 2013)
≈ marks a conversion by molar mass, not a printed value.

Columns and labels:
[1] = Clearance in mouse liver microsomes at 1 umol/L by HPLC analysis; type: ADME, Microsome; details: read-out: CLH
Method in brief: (§1)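 Hepatic microsomes at 0.2 mg protein/mL in 50 mmol/L potassium phosphate, pH 7.4, with test compound at 1 µmol/L, incubated at 37 °C. Started by adding an NADPH-generating system (MgCl₂, glucose-6-phosphate, β-NADP⁺, G6P dehydrogenase). Stopped with an equal volume of acetonitrile. Parent compound loss measured by HPLC-UV or LC/MS/MS.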

[2] = Kinetic solubility of the compound in second fluid of disintegration test of Japanese pharmacopoeia containing bile acid at pH 6.8 by HPLC analysis; type: physicochemical; details: read-out: Kinetic_solubility
Method in brief: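 Kinetic solubility in JP second disintegration fluid with bile acid. Compound DMSO solutions added in small volumes to the aqueous buffer and incubated. Precipitate removed by filter-plate filtration, and dissolved compound in the filtrate quantified by HPLC.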

[3] = Clearance in human liver microsomes at 1 umol/L by HPLC analysis; type: ADME; details: read-out: CLH; method in brief: as §1

Compound	microsomal CLint at 1 µM [1] [µL/min/mg]	solubility kinetic [2] [µg/mL]	microsomal CLint at 1 µM [3] [µL/min/mg]
Cc1ccc(C(=O)Nc2ccc(Oc3ccc4nc(NC(=O)C5CC5)cn4n3)c(F)c2)c(=O)n1-c1ccccc1	8	> 140	11
Cc1ccc(C(=O)Nc2ccc(Oc3ccc4nc(NC(=O)C5CC5)cn4c3)c(F)c2)c(=O)n1-c1ccccc1.Cl	10	> 110	6
Cc1ccc(C(=O)Nc2ccc(Oc3ccc4nc(NC(=O)C5CC5)cn4c3)c(F)c2)c(=O)n1-c1ccccc1	–	92 (≈ 171 µM)	–
O=C(Nc1ccc(Oc2ccc3nc(NC(=O)C4CC4)cn3n2)c(F)c1)c1cccn(-c2ccccc2)c1=O	11	3.2 (≈ 6.1 µM)	3
O=C(Nc1ccc(Oc2ccc3nc(NC(=O)C4CC4)cn3c2)c(F)c1)c1cccn(-c2ccccc2)c1=O	15	4.7 (≈ 8.98 µM)	5
